Assays:
[1] = Half life in rat plasma at 10 uM up to 360 mins by LC-MS/MS analysis; assay type: ADME, cell-free
How it was run: (§1)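 Plasma incubated in duplicate at 37 °C with 10 µM test compound (1% methanol; from 1 mM methanol stock). Samples taken at 0, 15, 30, 60, 120, 240 and 360 min and quenched with 9 volumes of ice-cold methanol containing 500 nM internal standard, then centrifuged. Analyte/IS area ratios were quantified by LC-MS/MS as % remaining versus T0. t1/2 = −0.693/k, with k from the slope of log % remaining versus time.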

[2] = Half life in human plasma at 10 uM up to 360 mins by LC-MS/MS analysis; assay type: ADME, cell-free; how it was run: as §1
[3] = system: Plasma; assay: Stability in rat plasma at 10 uM up to 360 mins in presence of EDTA by LC-MS/MS analysis; assay type: ADME, cell-free; conditions: 6 h
How it was run: (§2)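 Rat plasma incubated in duplicate at 37 °C with 10 µM test compound (1% methanol), plus either 1 mM DTNB (11) or 0.5 mM EDTA (12). Duplicate controls used methanol in place of the inhibitor. Samples taken from 0 to 360 min and quenched with 9 volumes of cold methanol containing internal standard. Remaining compound measured by LC-MS/MS relative to T0.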

[4] = target: T1, Liver carboxylesterase 1 (Homo sapiens, UniProt P23141); assay: Drug metabolism assessed as human CES1-mediated compound hydrolysis after 6 hrs; assay type: ADME
T1 sequence (P23141 whole entry): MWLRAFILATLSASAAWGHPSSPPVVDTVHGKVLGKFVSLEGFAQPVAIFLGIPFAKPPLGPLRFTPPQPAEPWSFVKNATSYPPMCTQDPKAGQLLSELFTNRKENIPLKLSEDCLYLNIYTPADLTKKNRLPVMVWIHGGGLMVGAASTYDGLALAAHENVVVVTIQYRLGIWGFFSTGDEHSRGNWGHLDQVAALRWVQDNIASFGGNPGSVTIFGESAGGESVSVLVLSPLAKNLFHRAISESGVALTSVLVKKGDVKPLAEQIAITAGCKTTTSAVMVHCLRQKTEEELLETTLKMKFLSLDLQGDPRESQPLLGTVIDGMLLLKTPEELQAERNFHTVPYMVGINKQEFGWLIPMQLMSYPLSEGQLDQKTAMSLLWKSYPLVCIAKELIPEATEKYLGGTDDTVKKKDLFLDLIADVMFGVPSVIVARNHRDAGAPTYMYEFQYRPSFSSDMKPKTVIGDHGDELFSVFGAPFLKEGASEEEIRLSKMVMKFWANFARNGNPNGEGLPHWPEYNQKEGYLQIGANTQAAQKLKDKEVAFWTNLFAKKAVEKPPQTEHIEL

[5] = target: T2, Liver carboxylesterase 1 (Mus musculus, UniProt Q8VCC2); assay: Drug metabolism assessed as mouse CES1-mediated compound hydrolysis after 6 hrs; assay type: ADME
T2 sequence (Q8VCC2 whole entry): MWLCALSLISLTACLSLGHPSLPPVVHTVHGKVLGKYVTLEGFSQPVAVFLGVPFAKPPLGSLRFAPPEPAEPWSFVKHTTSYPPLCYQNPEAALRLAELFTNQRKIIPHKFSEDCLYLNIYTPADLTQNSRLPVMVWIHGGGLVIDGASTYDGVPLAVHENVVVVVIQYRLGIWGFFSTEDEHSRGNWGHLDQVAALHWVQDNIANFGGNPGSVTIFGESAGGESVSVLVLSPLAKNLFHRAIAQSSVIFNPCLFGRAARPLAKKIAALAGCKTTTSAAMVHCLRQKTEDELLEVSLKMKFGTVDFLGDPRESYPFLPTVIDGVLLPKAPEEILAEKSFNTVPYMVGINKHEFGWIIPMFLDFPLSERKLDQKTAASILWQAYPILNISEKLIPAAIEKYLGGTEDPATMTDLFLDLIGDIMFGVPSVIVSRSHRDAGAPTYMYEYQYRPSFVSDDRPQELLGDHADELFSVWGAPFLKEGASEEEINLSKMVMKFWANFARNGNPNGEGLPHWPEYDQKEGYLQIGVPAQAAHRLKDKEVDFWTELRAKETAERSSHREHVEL

[6] = Half life in rat liver microsomes at 1 uM up to 120 mins by LC-MS/MS analysis; assay type: ADME, microsome
How it was run: (§3)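 Run under non-oxidative conditions, in duplicate at 37 °C: 1 µM test compound (1% methanol) with 1 mg/mL rat liver or rat intestinal microsomal protein. Samples taken at 0, 15, 30, 60 and 120 min and quenched with 4 volumes of cold methanol or acetonitrile containing 200 nM internal standard. Triplicate controls used denatured microsomes. LC-MS/MS gave % remaining versus T0; t1/2 = −0.693/k.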

[7] = Half life in rat intestinal microsomes at 1 uM up to 120 mins by LC-MS/MS analysis; assay type: ADME, Intestine, Microsome; how it was run: as §3
[8] = system: Plasma; assay: Stability in rat plasma at 10 uM up to 360 mins in presence of DTNB by LC-MS/MS analysis; assay type: ADME, cell-free; conditions: 6 h; how it was run: as §2
[9] = Half life in human liver microsomes at 10 uM up to 120 mins by LC-MS/MS analysis; assay type: ADME, microsome

Row | SMILES | half-life at 10 µM [1] [h] | half-life at 10 µM [2] [h] | Stability [3] | further results
1 | CC(Cc1ccccc1)(C(=O)NO)C(=O)NCc1ccccc1 (centres undefined) | 1.5 | > 6 | Unstable | –
2 | O=C(NO)C(Cc1ccccc1)C(=O)NCc1ccccc1 (centres undefined) | 0.8 | > 6 | Unstable | Drug metabolism [4]: Metabolite_Detected; Drug metabolism [5]: Metabolite_Detected
3 | O=C(NO)C1Cc2ccccc2CN1S(=O)(=O)c1ccccc1 (centres undefined) | 0.7 | > 6 | Unstable | –
4 | O=C(CCc1ccccc1)NO | – | – | Unstable | half-life at 1 µM [6]: 0.25 h; half-life at 1 µM [7]: > 6 h; Drug metabolism [4]: Metabolite_Detected; Drug metabolism [5]: Metabolite_Detected
5 | CC(CCc1ccccc1)C(=O)NO (centres undefined) | > 6 | > 6 | – | –
6 | O=C(CCCCc1ccccc1)NO | 0.9 to 0.93 | > 6 | Unstable | –
7 | O=C(CCCC1CCCCC1)NO | 0.05 | > 6 | – | Drug metabolism [4]: Metabolite_Detected; Drug metabolism [5]: Metabolite_Detected
8 | O=C(NO)C(Cc1ccccc1)C(=O)NCc1ccncc1 (centres undefined) | 3.3 | > 6 | Unstable | –
9 | O=C(NO)C(Cc1ccccc1)C(=O)NCc1ccc(F)cc1 (centres undefined) | – | – | Unstable | –
10 | O=C(CC(=O)NCc1ccccc1)NO | > 6 | > 6 | – | –
11 | O=C(CC12CC3CC(CC(C3)C1)C2)NO | > 6 | > 6 | – | –
12 | O=C(/C=C/c1ccc(S(=O)(=O)Nc2ccccc2)cc1)NO | > 6 | > 6 | – | –
13 | O=C(CC(=O)NCc1ccc(F)cc1)NO | > 6 | > 6 | – | –
14 | O=C(C=C(c1ccccc1)c1ccccc1)NO | > 6 | > 6 | – | Drug metabolism [4]: Metabolite_Detected; Drug metabolism [5]: Metabolite_Detected
15 | O=C(NO)[C@H](Cc1ccccc1)NS(=O)(=O)c1ccccc1 | 0.1 | > 6 | Unstable | –
16 | O=C(CCCCCc1ccccc1)NO | 4.5 | > 6 | Unstable | –
17 | O=C(CC1CCCCC1)NO | > 6 | > 6 | – | –
18 | O=C(CCC(=O)Nc1ccccc1)NO | 0.43 | 2.4 | – | Drug metabolism [4]: Metabolite_Detected; Drug metabolism [5]: Metabolite_Detected
19 | O=C(NO)C(Cc1ccncc1)C(=O)NCc1ccccc1 (centres undefined) | 4.5 | > 6 | Unstable | –
20 | O=C(CCNC(=O)c1ccccc1)NO | 2.5 | > 6 | Unstable | –
21 | O=C(NO)C1CCN(C(=O)c2ccccc2)C1 (centres undefined) | > 6 | > 6 | – | –
22 | O=C(CC(=O)Nc1ccccc1)NO | > 6 | > 6 | – | –
23 | CC(C)(C(=O)NO)C(=O)NCc1ccccc1 | > 6 | > 6 | – | –
24 | O=C(NO)C(CCc1ccccc1)Cc1ccccc1 (centres undefined) | > 6 | > 6 | – | –
25 | CC(C(=O)NO)C(=O)NCc1ccccc1 (centres undefined) | > 6 | > 6 | – | –
26 | CC(C)[C@H](C(=O)NO)N(Cc1ccccc1)S(=O)(=O)c1ccccc1 | > 6 | > 6 | – | –

Row | SMILES | half-life at 10 µM [1] [h] | half-life at 10 µM [2] [h] | Stability [3] | further results
27 | O=C(N[C@@H](CO)C(=O)NO)c1ccc(-c2ccccc2)cc1 | > 6 | > 6 | – | –
28 | CS(=O)(=O)C(CCc1ccccc1)(Cc1ccccc1)C(=O)NO (centres undefined) | > 6 | > 6 | – | –
29 | O=C(CCNCc1ccccc1)NO | 2.1 | > 6 | Unstable | –
30 | CC(CCc1ccccc1)(C(=O)NO)S(=O)(=O)c1ccccc1 (centres undefined) | > 6 | > 6 | – | –
31 | O=C(CCC12CC3CC(CC(C3)C1)C2)NO | 0.5 | > 6 | – | Stability [8]: Unstable
32 | O=C(NO)C1(C(=O)NCc2ccccc2)CC1 | > 6 | > 6 | – | –
33 | O=C(CCC1CCCCC1)NO | 0.06 | > 6 | – | Drug metabolism [4]: Metabolite_Detected; Drug metabolism [5]: Metabolite_Detected
34 | O=C(CNC(=O)Cc1ccccc1)NO | 0.29 | > 6 | Unstable | –
35 | O=C(NO)C1(NS(=O)(=O)c2ccccc2)CCOCC1 | > 6 | > 6 | – | –
36 | C[C@H](NCc1ccccc1)C(=O)NO | > 6 | > 6 | – | –
37 | O=C(CNC(=O)c1ccccc1)NO | 0.58 | > 6 | Unstable | –
38 | O=C(NO)C(Cc1ccc2ccccc2c1)C(=O)NCc1ccccc1 (centres undefined) | 0.1 | > 6 | Unstable | Drug metabolism [4]: Metabolite_Detected; Drug metabolism [5]: Metabolite_Detected
39 | O=C(NCC(C(=O)NO)N1CCCCC1)c1ccccc1 (centres undefined) | 0.4 | > 6 | Unstable | –
40 | O=C(CNCCc1ccccc1)NO | 0.5 | > 6 | Unstable | –
41 | O=C(NO)[C@@H](Cc1ccccc1)N(Cc1ccccc1)S(=O)(=O)c1ccccc1 | > 6 | > 6 | – | –
42 | O=C(NO)[C@H](Cc1ccccc1)NCc1ccccc1 | 1.8 | > 6 | Unstable | –
43 | O=C(NO)C(CCc1ccccc1)S(=O)(=O)c1ccccc1 (centres undefined) | > 6 | > 6 | – | –
44 | O=C(CNCc1ccccc1)NO | 3.6 | > 6 | Unstable | –
45 | O=C(/C=C/c1ccc(-c2ccccc2)cc1)NO | > 6 | > 6 | – | –
46 | CC(Cc1ccccc1)(C(=O)NO)C(=O)NCc1ccc(F)cc1 (centres undefined) | – | – | Unstable | –
47 | CC(C(=O)NO)C(=O)NCc1ccc(F)cc1 (centres undefined) | > 6 | > 6 | – | –
48 | O=C(CCCCCCc1ccccc1)NO | > 6 | > 6 | – | –
49 | O=C(/C=C/c1ccc(Cl)cc1Cl)NO [CINNAMIC ACID HYDROXAMATE] | > 6 | > 6 | – | –
50 | CCCCc1nc2cc(/C=C/C(=O)NO)ccc2n1CCN(CC)CC [PRACINOSTAT] | > 6 | > 6 | – | –
51 | CC(=O)Oc1cc2c(s1)CCN(C(C(=O)C1CC1)c1ccccc1F)C2 (centres undefined) [PRASUGREL] | – | – | – | half-life at 1 µM [7]: 0.0167 h
52 | CCOC(=O)[C@H](CCc1ccccc1)N[C@@H](C)C(=O)N1[C@H](C(=O)O)C[C@H]2CCCC[C@@H]21 [TRANDOLAPRIL] | – | – | – | half-life at 1 µM [6]: 0.117 h; half-life at 10 µM [9]: 0.333 h

— ChEMBL document CHEMBL4028870, “Controlling Plasma Stability of Hydroxamic Acids: A MedChem Toolbox” (J Med Chem, 2017)
